Results taken from ChEMBL document CHEMBL3120102, “Structure-based design, synthesis and biological evaluation of novel anthra[1,2-d]imidazole-6,11-dione homologues as potential antitumor agents” (2013).

How the values were obtained:
Assay type in all cases: functional
MDA-MB-468 [1] = assay: Cytotoxicity against human MDA-MB-468 cells assessed as growth inhibition after 48 hrs by SRB assay
How it was run: (§1)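 NCI 60-cell-line screen, five-dose stage: each cell line exposed for 48 h to five concentrations spanning five log steps; cellular protein measured by sulforhodamine B colorimetry. A time-zero cell control and plates without drug are used to derive GI50, TGI and LC50 from log-concentration dose-response curves.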

MDA-MB-231 = assay: Cytotoxicity against human MDA-MB-231 cells assessed as growth inhibition after 48 hrs by SRB assay; how it was run: as §1
MCF7 = assay: Cytotoxicity against human MCF7 cells assessed as growth inhibition after 48 hrs by SRB assay; how it was run: as §1
A498 = assay: Cytotoxicity against human A498 cells assessed as growth inhibition after 48 hrs by SRB assay
How it was run: (§2)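 NCI 60-cell-line five-dose screen at […]. Drug exposure was 48 h, followed by sulforhodamine B protein staining. GI50, TGI and LC50 were calculated against a time-zero control and untreated plates, with dose–response curves plotted from log10 concentration.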

SK-OV-3 = assay: Cytotoxicity against human SKOV3 cells assessed as growth inhibition after 48 hrs by SRB assay; how it was run: as §1
[2] = (§3) Cytotoxicity against human OVCAR5 cells assessed as growth inhibition after 48 hrs by SRB assay; settings: OVCAR-5, 48 h; how it was run: as §1
OVCAR-5 = assay: as §3; how it was run: as §1
OVCAR-3 = assay: Cytotoxicity against human OVCAR3 cells assessed as growth inhibition after 48 hrs by SRB assay; how it was run: as §1
[3] = (§4) Cytotoxicity against human OVCAR4 cells assessed as growth inhibition after 48 hrs by SRB assay; settings: OVCAR-4, 48 h; how it was run: as §1
OVCAR-4 = assay: as §4; how it was run: as §1
IGROV-1 = assay: Cytotoxicity against human IGROV1 cells assessed as growth inhibition after 48 hrs by SRB assay; how it was run: as §2
MDA-MB-435 = assay: Cytotoxicity against human MDA-MB-435 cells assessed as growth inhibition after 48 hrs by SRB assay; how it was run: as §1
M14 = assay: Cytotoxicity against human M14 cells assessed as growth inhibition after 48 hrs by SRB assay; how it was run: as §2
Malme-3M = assay: Cytotoxicity against human MALME-3M cells assessed as growth inhibition after 48 hrs by SRB assay; how it was run: as §2
LOX IMVI = assay: Cytotoxicity against human LOXIMVI cells assessed as growth inhibition after 48 hrs by SRB assay; how it was run: as §2
SNB-19 = assay: Cytotoxicity against human SNB19 cells assessed as growth inhibition after 48 hrs by SRB assay
How it was run: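 NCI 60-cell-line screen, two stages. Five-dose testing at […]. Cellular protein measured by sulforhodamine B colorimetry after 48 h drug exposure. A time-zero control and drug-free plates are used to derive GI50, TGI and LC50 from dose-response curves plotted as log10 concentration per cell line.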

SF-268 = assay: Cytotoxicity against human SF268 cells assessed as growth inhibition after 48 hrs by SRB assay; how it was run: as §1
KM12 = assay: Cytotoxicity against human KM12 cells assessed as growth inhibition after 48 hrs by SRB assay; how it was run: as §2
HCT-15 = assay: Cytotoxicity against human HCT15 cells assessed as growth inhibition after 48 hrs by SRB assay; how it was run: as §2
HCT-116 = assay: Cytotoxicity against human HCT116 cells assessed as growth inhibition after 48 hrs by SRB assay; how it was run: as §2
HCC 2998 = assay: Cytotoxicity against human HCC2998 cells assessed as growth inhibition after 48 hrs by SRB assay; how it was run: as §2
COLO 205 = assay: Cytotoxicity against human COLO205 cells assessed as growth inhibition after 48 hrs by SRB assay; how it was run: as §2
NCI-H322M = assay: Cytotoxicity against human NCI-H322M cells assessed as growth inhibition after 48 hrs by SRB assay; how it was run: as §1
HOP-62 = assay: Cytotoxicity against human HOP62 cells assessed as growth inhibition after 48 hrs by SRB assay; how it was run: as §2
CCRF-CEM = assay: Cytotoxicity against human CCRF-CEM cells assessed as growth inhibition after 48 hrs by SRB assay; how it was run: as §2
MDA-MB-468 [4] = assay: Cytotoxicity against human MDA-MB-468 cells assessed as cell growth at 10 uM after 48 hrs by SRB assay; settings: MDA-MB-468, 48 h, read-out: Activity
How it was run: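 First stage of the NCI 60 human tumour cell line screen: a single dose is tested against every line. Cell growth is read as cellular protein by sulforhodamine B colorimetry after 48 h of drug exposure, with reference to a time-zero control and to untreated plates.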

Q: For `O=C1c2ccccc2C(=O)c2c1ccc1nc(SCCN3CCCC3)[nH]c21`, which “growth inhibition (GI)” value (MDA-MB-468 [1]) is on record?
A: Dose-dependent effect

Q: And the GI50 (MDA-MB-468 [1]; MDA-MB-468, 48 h)?
A: 1.33 µM

Q: And the LC50 (MDA-MB-468 [1]; MDA-MB-468, 48 h)?
A: 7.05 µM

Q: What about the TGI (MDA-MB-468 [1]; MDA-MB-468, 48 h) of the same molecule?
A: 3.06 µM

Q: And the “growth inhibition (GI)” value (MDA-MB-231)?
A: Dose-dependent effect

Q: And the GI50 (MDA-MB-231; MDA-MB-231, 48 h)?
A: 4.46 µM

Q: What about the LC50 (MDA-MB-231; MDA-MB-231, 48 h) of the same molecule?
A: 43.9 µM

Q: What about the TGI (MDA-MB-231; MDA-MB-231, 48 h) of the same molecule?
A: 16.2 µM

Q: What about the “growth inhibition (GI)” value (MCF7) of the same molecule?
A: Dose-dependent effect

Q: And the GI50 (MCF7; MCF7, 48 h)?
A: 1.74 µM

Q: What about the LC50 (concentration killing 50% of cells) (MCF7; MCF7, 48 h) of the same molecule?
A: 45.6 µM

Q: And the TGI (MCF7; MCF7, 48 h)?
A: 7.52 µM

Q: What about the “growth inhibition (GI)” value (A498) of the same molecule?
A: Dose-dependent effect

Q: And the GI50 (A498; A498, 48 h)?
A: 5.82 µM

Q: What about the TGI (A498; A498, 48 h) of the same molecule?
A: 21.3 µM

Q: What about the CC50 (A498; A498, 48 h, read-out: LC50 (the source's name)) of the same molecule?
A: 49.4 µM

Q: And the “growth inhibition (GI)” value (SK-OV-3)?
A: Dose-dependent effect

Q: And the GI50 (SK-OV-3; SK-OV-3, 48 h)?
A: 10.5 µM

Q: What about the LC50 (concentration killing 50% of cells present at time zero) (SK-OV-3; SK-OV-3, 48 h) of the same molecule?
A: 54 µM

Q: What about the TGI (SK-OV-3; SK-OV-3, 48 h) of the same molecule?
A: 23.8 µM

Q: And the GI50 [2]?
A: 15.5 µM

Q: What about the LC50 [2] of the same molecule?
A: 55.8 µM

Q: What about the TGI [2] of the same molecule?
A: 29.4 µM

Q: And the “growth inhibition (GI)” value (OVCAR-5)?
A: Dose-dependent effect

Q: What about the “growth inhibition (GI)” value (OVCAR-3) of the same molecule?
A: Dose-dependent effect

Q: What about the GI50 (OVCAR-3; OVCAR-3, 48 h) of the same molecule?
A: 2.76 µM

Q: What about the LC50 (50% lethal concentration) (OVCAR-3; OVCAR-3, 48 h) of the same molecule?
A: 35.6 µM

Q: What about the TGI (OVCAR-3; OVCAR-3, 48 h) of the same molecule?
A: 11.1 µM

Q: And the GI50 [3]?
A: 1.89 µM

Q: What about the LC50 (concentration killing 50% of cells) [3] of the same molecule?
A: 38.9 µM

Q: And the TGI [3]?
A: 7.34 µM

Q: And the “growth inhibition (GI)” value (OVCAR-4)?
A: Dose-dependent effect

Q: What about the “growth inhibition (GI)” value (IGROV-1) of the same molecule?
A: Dose-dependent effect

Q: And the GI50 (IGROV-1; IGROV-1, 48 h)?
A: 0.56 µM

Q: And the LC50 (IGROV-1; IGROV-1, 48 h)?
A: 22.4 µM

Q: What about the TGI (IGROV-1; IGROV-1, 48 h) of the same molecule?
A: 3.39 µM

Q: And the “growth inhibition (GI)” value (MDA-MB-435)?
A: Dose-dependent effect

Q: What about the GI50 (MDA-MB-435; MDA-MB-435, 48 h) of the same molecule?
A: 4.18 µM

Q: What about the LC50 (MDA-MB-435; MDA-MB-435, 48 h) of the same molecule?
A: 43.9 µM

Q: What about the TGI (MDA-MB-435; MDA-MB-435, 48 h) of the same molecule?
A: 16.2 µM

Q: And the “growth inhibition (GI)” value (M14)?
A: Dose-dependent effect

Q: What about the GI50 (M14; M14, 48 h) of the same molecule?
A: 8.24 µM

Q: And the LC50 (M14; M14, 48 h)?
A: 47.9 µM

Q: What about the TGI (M14; M14, 48 h) of the same molecule?
A: 21.2 µM

Q: What about the GI50 (Malme-3M) of the same molecule?
A: 14 µM

Q: What about the TGI (Malme-3M) of the same molecule?
A: 28.8 µM

Q: And the “growth inhibition (GI)” value (Malme-3M)?
A: Dose-dependent effect

Q: What about the CC50 (Malme-3M; read-out: LC50 (the source's name)) of the same molecule?
A: 59.4 µM

Q: What about the GI50 (LOX IMVI) of the same molecule?
A: 1.43 µM

Q: And the LC50 (LOX IMVI)?
A: 6.25 µM

Q: What about the TGI (LOX IMVI) of the same molecule?
A: 2.99 µM

Q: What about the “growth inhibition (GI)” value (LOX IMVI) of the same molecule?
A: Dose-dependent effect

Q: What about the “growth inhibition (GI)” value (SNB-19) of the same molecule?
A: Dose-dependent effect

Q: And the GI50 (SNB-19; SNB-19, 48 h)?
A: 17.1 µM

Q: What about the LC50 (SNB-19; SNB-19, 48 h) of the same molecule?
A: 59.7 µM

Q: And the TGI (SNB-19; SNB-19, 48 h)?
A: 31.9 µM

Q: What about the “growth inhibition (GI)” value (SF-268) of the same molecule?
A: Dose-dependent effect

Q: And the GI50 (SF-268; SF-268, 48 h)?
A: 9.54 µM

Q: What about the LC50 (concentration killing 50% of cells relative to time zero) (SF-268; SF-268, 48 h) of the same molecule?
A: 52.9 µM

Q: And the TGI (SF-268; SF-268, 48 h)?
A: 22.8 µM

Q: And the “growth inhibition (GI)” value (KM12)?
A: Dose-dependent effect

Q: And the GI50 (KM12; KM12, 48 h)?
A: 2.32 µM

Q: And the TGI (KM12; KM12, 48 h)?
A: 6.16 µM

Q: And the CC50 (KM12; KM12, 48 h, read-out: LC50 (the source's name))?
A: 24.4 µM

Q: And the “growth inhibition (GI)” value (HCT-15)?
A: Dose-dependent effect

Q: And the GI50 (HCT-15; HCT-15, 48 h)?
A: 1.62 µM

Q: What about the LC50 (concentration killing 50% of cells) (HCT-15; HCT-15, 48 h) of the same molecule?
A: 34.7 µM

Q: What about the TGI (HCT-15; HCT-15, 48 h) of the same molecule?
A: 10.3 µM

Q: What about the “growth inhibition (GI)” value (HCT-116) of the same molecule?
A: Dose-dependent effect

Q: What about the GI50 (HCT-116; HCT-116, 48 h) of the same molecule?
A: 1.64 µM

Q: And the LC50 (HCT-116; HCT-116, 48 h)?
A: 8.15 µM

Q: What about the TGI (HCT-116; HCT-116, 48 h) of the same molecule?
A: 3.66 µM

Q: What about the “growth inhibition (GI)” value (HCC 2998) of the same molecule?
A: Dose-dependent effect

Q: What about the GI50 (HCC 2998; HCC 2998, 48 h) of the same molecule?
A: 4.91 µM

Q: What about the TGI (HCC 2998; HCC 2998, 48 h) of the same molecule?
A: 18.5 µM

Q: And the CC50 (HCC 2998; HCC 2998, 48 h, read-out: LC50 (the source's name))?
A: 46 µM

Q: And the “growth inhibition (GI)” value (COLO 205)?
A: Dose-dependent effect

Q: And the GI50 (COLO 205; COLO 205, 48 h)?
A: 3.07 µM

Q: And the LC50 (COLO 205; COLO 205, 48 h)?
A: 58.6 µM

Q: And the TGI (COLO 205; COLO 205, 48 h)?
A: 16.7 µM

Q: And the TGI (NCI-H322M)?
A: 21.4 µM

Q: And the “growth inhibition (GI)” value (NCI-H322M)?
A: Dose-dependent effect

Q: What about the “growth inhibition (GI)” value (HOP-62) of the same molecule?
A: Dose-dependent effect

Q: And the GI50 (HOP-62; HOP-62, 48 h)?
A: 18 µM

Q: What about the TGI (HOP-62; HOP-62, 48 h) of the same molecule?
A: 33.2 µM

Q: And the GI50 (CCRF-CEM)?
A: 3.34 µM

Q: What about the LC50 (CCRF-CEM) of the same molecule?
A: 62.8 µM

Q: What about the TGI (CCRF-CEM) of the same molecule?
A: 15.6 µM

Q: What about the “growth inhibition (GI)” value (CCRF-CEM) of the same molecule?
A: Dose-dependent effect

Q: What about the growth at 10 µM (MDA-MB-468 [4]) of the same molecule?
A: 67.9%
